Here are results for five molecules from ChEMBL document CHEMBL4145531, “Synthesis of novel Chlorin e6-curcumin conjugates as photosensitizers for photodynamic therapy against pancreatic carcinoma” (Eur J Med Chem, 2018).

Series [1] can be described thus: Dark toxicity in human PANC1 cells assessed as reduction in cell viability after 72 hrs by MTT assay. The series is classed as cell-based, PANC-1. Summed up:
(§1)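 AsPC-1 cells were grown in RPMI-1640, and MIA PaCa-2 and PANC-1 in DMEM, each with 10% FBS and 1% penicillin/streptomycin. 5.0 x 10^3 cells were seeded and left overnight at 37 °C. They were exposed to 0-300 µM compound for 3h without laser irradiation, then held 72h in the dark at 37 °C, 5% CO₂. Viability was read by MTT.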

Series [2] is described as follows: Selectivity index, ratio of IC50 for dark toxicity in human PANC1 cells to IC50 for phototoxicity in human PANC1 cells. The series is classed as cell-based, PANC-1. As to conditions: read-out: Ratio IC50; call rule not given here. Summed up:
(§2)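 The ratio is the dark-toxicity IC50 over the phototoxicity IC50 in the same cell line, both from 72h MTT. The dark arm received no light. The photo arm was irradiated at 660 nm, 50 mW, 9 J/cm² after 3h compound exposure.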

The next series concerns PANC-1. As to the kind of experiment: Phototoxicity in human PANC1 cells assessed as reduction in cell viability preincubated for 3 hrs followed by 9 J/cm2 laser light irradiation and measured after 72 hrs by MTT assay. Particulars: PANC-1, light or radiation study. The series is classed as functional, cell-based. The procedure, abridged: (§3)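 Cells were seeded at 5.0 x 10^3 per well and incubated overnight at 37 °C. AsPC-1 was in RPMI-1640 and MIA PaCa-2/PANC-1 in DMEM, with 10% FBS. Cells took up compound for 3h, then received 660 nm laser light (50 mW, 9 J/cm²).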

A short description of series [3]: Selectivity index, ratio of IC50 for dark toxicity in human AsPC1 cells to IC50 for phototoxicity in human AsPC1 cells. The series is classed as cell-based. As to conditions: read-out: Ratio IC50. Summed up: as §2
A further series concerns ASPC1. Put plainly: Phototoxicity in human AsPC1 cells assessed as reduction in cell viability preincubated for 3 hrs followed by 9 J/cm2 laser light irradiation and measured after 72 hrs by MTT assay. The series is classed as functional, cell-based. As to conditions: ASPC1, light or radiation study. The procedure, abridged:
as §3

A short description of series [4]: Induction of singlet oxygen production in DMSO assessed as DPBF absorption intensity (reference value: 100%). Format: functional. Summed up: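 DPBF (50 µM in DMSO) was mixed with 1 µM photosensitizer in the dark. Samples were irradiated at 660 nm, 50 mW, 2 J/cm² for 40 s. Singlet oxygen was read as the decay of normalized DPBF absorbance at 418 nm relative to a DPBF-only control.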

A further series has as its system MIA PaCa-2. As to the kind of experiment: Phototoxicity in human MIAPaCa2 cells assessed as reduction in cell viability preincubated for 3 hrs followed by 9 J/cm2 laser light irradiation and measured after 72 hrs by MTT assay. Format: functional, cell-based. Particulars: MIA PaCa-2, light or radiation study. The procedure, abridged:
as §3

The nature of series [5]: Dark toxicity in human AsPC1 cells assessed as reduction in cell viability after 72 hrs by MTT assay. The series is classed as cell-based. The procedure, abridged:
as §1

The nature of series [6]: Solubility of the compound in 2% DMSO/98% de-ionized water at 16 uM. Format: physicochemical. As to conditions: buffer.
Series [7] in a line: Selectivity index, ratio of IC50 for dark toxicity in human MIAPaCa2 cells to IC50 for phototoxicity in human MIAPaCa2 cells. Format: cell-based, MIA PaCa-2. As to conditions: read-out: Ratio IC50. Summed up: as §2
A short description of series [8]: Drug uptake in human AsPC1 cells at 5 uM by FACS analysis. As to conditions: aspc1, 5 µM, TDE = time-dependent effect. Format: ADME, cell-based. Summed up: (§4)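 AsPC-1 cells (2 x 10^5) were seeded and kept in the dark at 37 °C for 24h. They were then incubated with 5 µM compound for 30 min to 24h. Cells were harvested by trypsin, washed three times in PBS and resuspended in PBS. Uptake was read as mean fluorescence intensity by FACS.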

Series [9] is described as follows: Dark toxicity in human MIAPaCa2 cells assessed as reduction in cell viability after 72 hrs by MTT assay. Format: cell-based, MIA PaCa-2. Summed up:
as §1

A short description of series [10]: Solubility of the compound in 2% DMSO/98% de-ionized water at 8.7 uM. Format: physicochemical. As to conditions: buffer.
A short description of series [11]: Drug uptake in human AsPC1 cells at 5 uM after 3 to 24 hrs by FACS analysis. Particulars: aspc1, 5 µM. Format: ADME, cell-based. The procedure, abridged:
as §4

The nature of series [12]: Solubility of the compound in 2% DMSO/98% de-ionized water at 8.4 uM. The series is classed as physicochemical. As to conditions: buffer.
Series [13] in a line: Solubility of the compound in 2% DMSO/98% de-ionized water at 7.7 uM. Particulars: buffer. Format: physicochemical.

Each structure is given as a SMILES string.

On to `C=Cc1c(C)c2cc3nc(c(CC(=O)O)c4[nH]c(cc5nc(cc1[nH]2)C(C)=C5CC)c(C)c4C(=O)O)C(CCC(=O)O)C3C` (configuration not stated), for which the IC50 at 72 h in [1] was 67 µM; in series [5] it was 126 µM; in series [9], 89 µM. Besides, the selectivity ratio amounted to 6.6 in series [2], 6.45 in series [3] and 5.61 in [7]. Also, the IC50 in the series with PANC-1 came to 10.1 µM; in the series on ASPC1, 19.5 µM; in the series on MIA PaCa-2 it was 15.8 µM. Further, the Activity in series [4] is 9.88%. In [6], the solubility entry is given as “Soluble”. In series [8], the Drug uptake result was “Tde”.

Turning to `CN(C)c1ccc2nc3ccc(=[N+](C)C)cc-3sc2c1`, the Activity in series [4] turned out to be 33.9%.

As to `C=Cc1c(C)c2cc3nc(c(CC(=O)OC)c4[nH]c(cc5nc(cc1[nH]2)C(C)=C5CC)c(C)c4C(=O)NCCCNC(=O)CCCC(=O)Oc1ccc(/C=C/C(=O)CC(=O)/C=C/c2ccc(O)c(OC)c2)cc1OC)C(CCC(=O)OC)C3C` (configuration not stated), the IC50 at 72 h was more than 300 µM in series [1], more than 300 µM in series [5] and 200 µM in series [9]. For the same molecule, the selectivity ratio in series [2] is more than 65.5; in series [3] it was more than 52.3; in series [7], 47.6. For the same molecule, the IC50 with PANC-1 turned out to be 4.58 µM; in the series with ASPC1 it was 5.74 µM; with MIA PaCa-2, 4.2 µM. Also, in [4], the Activity was 7.39%. The solubility entry in series [10] is listed as “Soluble”. In addition, the Drug uptake result in [8] is on record as “Tde”; in [11] it was “Active”.

Consider `C=Cc1c(C)c2cc3nc(c(CC(=O)OC)c4[nH]c(cc5nc(cc1[nH]2)C(C)=C5CC)c(C)c4C(=O)NCCCCCCNC(=O)CCCC(=O)Oc1ccc(/C=C/C(=O)CC(=O)/C=C/c2ccc(O)c(OC)c2)cc1OC)C(CCC(=O)OC)C3C` (configuration not stated), for which the IC50 at 72 h in series [1] is more than 300 µM; in [5], 285 µM; in series [9] it was 265 µM. Besides, the selectivity ratio in series [2] was more than 6.58; in series [3] it was 28.3; in series [7], 5.6. Moreover, the IC50 was 45.6 µM in the series on PANC-1, 10.1 µM with ASPC1 and 47.3 µM in the series on MIA PaCa-2. Also, in series [4], the Activity was 10.1%. Moreover, the Drug uptake result in [8] is “Tde”; in series [11], “Active”. In addition, the solubility result in series [12] was “Soluble”.

As to `C=Cc1c(C)c2cc3nc(c(CC(=O)OC)c4[nH]c(cc5nc(cc1[nH]2)C(C)=C5CC)c(C)c4C(=O)NCCCOCCOCCOCCCNC(=O)CCCC(=O)Oc1ccc(/C=C/C(=O)CC(=O)/C=C/c2ccc(O)c(OC)c2)cc1OC)C(CCC(=O)OC)C3C` (configuration not stated), the figures for the IC50 at 72 h in series [1], in series [5] and in series [9] were more than 300 µM, 193 µM and more than 300 µM, respectively. Also, the selectivity ratio is more than 19.1 in series [2], 32.5 in [3] and more than 64.7 in series [7]. The IC50 in the series with PANC-1 was determined as 15.7 µM; in the series with ASPC1 it was 5.93 µM; in the series on MIA PaCa-2, 4.64 µM. Also, in [13], the solubility entry is listed as “Soluble”. Further, the Activity in series [4] came out at 12.3%. Further, the Drug uptake result is given as “Tde” in series [8] and “Active” in series [11].
